Measurements as given in ChEMBL document CHEMBL4266033, “Neolymphostin A Is a Covalent Phosphoinositide 3-Kinase (PI3K)/Mammalian Target of Rapamycin (mTOR) Dual Inhibitor That Employs an Unusual Electrophilic Vinylogous Ester” (J Med Chem, 2018).
Calls of active or inactive are those of the source. The calls are words filed in the database; no cut-off is given here.

Experiments:
[1] = biological target: Mitogen-activated protein kinase 8 (Homo sapiens) (UniProt P45983); test: Binding affinity to human JNK1 at 1 uM after 1 hr by KINOMEscan assay
Mitogen-activated protein kinase 8 (Homo sapiens), sequence (P45983 whole entry, canonical isoform): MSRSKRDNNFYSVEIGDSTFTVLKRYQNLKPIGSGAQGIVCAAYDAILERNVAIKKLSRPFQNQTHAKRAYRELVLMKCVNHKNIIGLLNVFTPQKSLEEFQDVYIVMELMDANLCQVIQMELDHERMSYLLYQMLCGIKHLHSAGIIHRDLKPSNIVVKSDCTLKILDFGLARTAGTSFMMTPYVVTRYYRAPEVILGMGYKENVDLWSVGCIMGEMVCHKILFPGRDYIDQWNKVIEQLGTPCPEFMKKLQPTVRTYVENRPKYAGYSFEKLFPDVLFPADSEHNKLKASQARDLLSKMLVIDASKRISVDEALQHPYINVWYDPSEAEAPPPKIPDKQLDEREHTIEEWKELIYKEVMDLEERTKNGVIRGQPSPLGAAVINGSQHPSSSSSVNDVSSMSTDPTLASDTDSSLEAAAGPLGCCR

[2] = biological target: Phosphatidylinositol 4,5-bisphosphate 3-kinase catalytic subunit beta isoform (Homo sapiens, UniProt P42338); test: Binding affinity to human PI3Kbeta after 1 hr by KINOMEscan assay
Phosphatidylinositol 4,5-bisphosphate 3-kinase catalytic subunit beta isoform, sequence (P42338 whole entry, canonical isoform): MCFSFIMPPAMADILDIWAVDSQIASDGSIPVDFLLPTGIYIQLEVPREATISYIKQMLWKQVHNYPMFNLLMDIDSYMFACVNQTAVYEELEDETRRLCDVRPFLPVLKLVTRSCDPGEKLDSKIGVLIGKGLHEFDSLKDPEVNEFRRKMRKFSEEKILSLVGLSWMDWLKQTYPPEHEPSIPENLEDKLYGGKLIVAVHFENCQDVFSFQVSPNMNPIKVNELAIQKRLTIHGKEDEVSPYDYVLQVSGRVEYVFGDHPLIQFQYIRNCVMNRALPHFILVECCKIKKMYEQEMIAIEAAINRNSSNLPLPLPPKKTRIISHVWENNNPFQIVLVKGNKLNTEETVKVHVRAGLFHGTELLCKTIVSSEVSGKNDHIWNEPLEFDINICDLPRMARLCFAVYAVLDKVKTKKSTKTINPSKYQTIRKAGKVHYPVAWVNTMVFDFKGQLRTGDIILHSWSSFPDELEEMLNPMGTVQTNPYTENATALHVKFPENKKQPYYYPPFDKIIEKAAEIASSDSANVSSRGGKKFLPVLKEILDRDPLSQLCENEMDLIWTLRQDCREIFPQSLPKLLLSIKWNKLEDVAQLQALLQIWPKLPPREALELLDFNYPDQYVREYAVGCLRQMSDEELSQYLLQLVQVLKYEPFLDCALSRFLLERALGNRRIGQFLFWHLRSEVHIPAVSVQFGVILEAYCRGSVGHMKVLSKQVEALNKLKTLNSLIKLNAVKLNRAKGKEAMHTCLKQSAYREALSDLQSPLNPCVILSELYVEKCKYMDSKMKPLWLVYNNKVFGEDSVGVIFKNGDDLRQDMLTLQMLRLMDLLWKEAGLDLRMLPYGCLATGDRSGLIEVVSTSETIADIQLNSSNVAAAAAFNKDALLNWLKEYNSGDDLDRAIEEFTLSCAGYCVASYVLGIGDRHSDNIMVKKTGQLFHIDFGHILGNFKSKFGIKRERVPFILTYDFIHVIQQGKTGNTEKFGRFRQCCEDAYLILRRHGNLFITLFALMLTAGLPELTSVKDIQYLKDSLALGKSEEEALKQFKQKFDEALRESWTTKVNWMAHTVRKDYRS

[3] = test system: Panel NCI-60 (60 carcinoma cell lines); test: Growth inhibition of human NCI60 cells after 48 hrs by sulforhodamine B assay; type: functional
Summary of the method: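 NCI 60-cell line panel (leukemia, NSCLC, colon, CNS, melanoma, ovarian, renal, prostate, breast). 5-point dose-response curves with top concentration 50 µM. GI50, TGI and LC50 were calculated from the curves.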

[4] = biological target: Tyrosine-protein kinase Lck (Homo sapiens, UniProt P06239); test: Binding affinity to human LCK after 1 hr by KINOMEscan assay
Tyrosine-protein kinase Lck, sequence (P06239 whole entry): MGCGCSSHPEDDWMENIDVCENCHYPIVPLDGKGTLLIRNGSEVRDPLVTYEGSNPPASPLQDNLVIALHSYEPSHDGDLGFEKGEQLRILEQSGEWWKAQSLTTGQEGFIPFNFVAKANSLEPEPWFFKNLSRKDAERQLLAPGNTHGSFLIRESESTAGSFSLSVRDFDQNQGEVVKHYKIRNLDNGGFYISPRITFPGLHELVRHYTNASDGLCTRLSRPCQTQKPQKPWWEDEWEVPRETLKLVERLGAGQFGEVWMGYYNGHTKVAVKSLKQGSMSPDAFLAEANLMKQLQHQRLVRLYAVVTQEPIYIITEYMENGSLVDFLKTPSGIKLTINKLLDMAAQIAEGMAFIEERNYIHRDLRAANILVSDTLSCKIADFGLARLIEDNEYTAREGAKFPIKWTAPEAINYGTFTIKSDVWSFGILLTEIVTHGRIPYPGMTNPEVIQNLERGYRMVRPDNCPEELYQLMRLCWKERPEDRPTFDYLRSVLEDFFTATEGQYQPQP

[5] = biological target: Aurora kinase B (Homo sapiens) (UniProt Q96GD4); test: Binding affinity to human AURKB at 1 uM after 1 hr by KINOMEscan assay
Aurora kinase B (Homo sapiens), sequence (Q96GD4 whole entry): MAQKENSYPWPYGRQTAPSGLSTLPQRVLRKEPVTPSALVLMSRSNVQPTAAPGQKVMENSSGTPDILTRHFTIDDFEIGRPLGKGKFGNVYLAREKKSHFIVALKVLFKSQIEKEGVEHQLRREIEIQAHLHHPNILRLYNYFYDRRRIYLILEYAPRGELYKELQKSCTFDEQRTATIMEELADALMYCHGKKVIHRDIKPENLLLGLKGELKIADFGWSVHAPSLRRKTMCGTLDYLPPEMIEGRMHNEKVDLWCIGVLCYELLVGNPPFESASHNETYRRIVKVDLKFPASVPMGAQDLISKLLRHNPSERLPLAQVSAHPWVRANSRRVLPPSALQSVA
Summary of the method: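 KINOMEscan competition binding profiling across 97 kinases. Affinity expressed as percent of control.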

[6] = biological target: Mitogen-activated protein kinase 9 (Homo sapiens) (UniProt P45984); test: Binding affinity to human JNK2 at 1 uM after 1 hr by KINOMEscan assay
Mitogen-activated protein kinase 9 (Homo sapiens), sequence (P45984 whole entry, looked up): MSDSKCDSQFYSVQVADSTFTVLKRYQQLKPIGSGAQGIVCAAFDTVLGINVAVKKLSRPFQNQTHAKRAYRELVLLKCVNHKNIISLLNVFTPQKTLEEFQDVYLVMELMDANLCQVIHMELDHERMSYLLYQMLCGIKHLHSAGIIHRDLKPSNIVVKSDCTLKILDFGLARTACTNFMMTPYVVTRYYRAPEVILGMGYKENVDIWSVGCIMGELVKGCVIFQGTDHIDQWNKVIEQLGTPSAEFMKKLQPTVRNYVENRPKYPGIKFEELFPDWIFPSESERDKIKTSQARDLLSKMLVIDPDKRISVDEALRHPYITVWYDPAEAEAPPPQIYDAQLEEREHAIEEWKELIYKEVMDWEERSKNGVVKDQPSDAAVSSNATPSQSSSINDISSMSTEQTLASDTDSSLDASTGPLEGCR

[7] = biological target: T1, Aurora kinase A (Homo sapiens) (UniProt O14965); test: Binding affinity to human AURKA at 1 uM after 1 hr by KINOMEscan assay
T1 sequence (whole entry): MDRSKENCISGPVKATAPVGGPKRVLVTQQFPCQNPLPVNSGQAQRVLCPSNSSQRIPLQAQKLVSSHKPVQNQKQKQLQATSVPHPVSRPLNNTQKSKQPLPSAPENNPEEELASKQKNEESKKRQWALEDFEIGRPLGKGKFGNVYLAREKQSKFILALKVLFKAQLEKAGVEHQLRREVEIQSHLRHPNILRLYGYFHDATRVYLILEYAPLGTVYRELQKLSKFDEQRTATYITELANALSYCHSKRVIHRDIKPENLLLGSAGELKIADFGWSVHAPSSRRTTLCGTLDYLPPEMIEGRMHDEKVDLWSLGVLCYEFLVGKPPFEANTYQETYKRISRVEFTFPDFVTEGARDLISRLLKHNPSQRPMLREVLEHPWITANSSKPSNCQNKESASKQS

[8] = biological target: T2, Phosphatidylinositol 4,5-bisphosphate 3-kinase catalytic subunit gamma isoform (Homo sapiens, UniProt P48736); test: Binding affinity to human PI3Kgamma equilibrate for 1 hr by scan-kinetic platform assay
T2 sequence (P48736 whole entry, canonical isoform): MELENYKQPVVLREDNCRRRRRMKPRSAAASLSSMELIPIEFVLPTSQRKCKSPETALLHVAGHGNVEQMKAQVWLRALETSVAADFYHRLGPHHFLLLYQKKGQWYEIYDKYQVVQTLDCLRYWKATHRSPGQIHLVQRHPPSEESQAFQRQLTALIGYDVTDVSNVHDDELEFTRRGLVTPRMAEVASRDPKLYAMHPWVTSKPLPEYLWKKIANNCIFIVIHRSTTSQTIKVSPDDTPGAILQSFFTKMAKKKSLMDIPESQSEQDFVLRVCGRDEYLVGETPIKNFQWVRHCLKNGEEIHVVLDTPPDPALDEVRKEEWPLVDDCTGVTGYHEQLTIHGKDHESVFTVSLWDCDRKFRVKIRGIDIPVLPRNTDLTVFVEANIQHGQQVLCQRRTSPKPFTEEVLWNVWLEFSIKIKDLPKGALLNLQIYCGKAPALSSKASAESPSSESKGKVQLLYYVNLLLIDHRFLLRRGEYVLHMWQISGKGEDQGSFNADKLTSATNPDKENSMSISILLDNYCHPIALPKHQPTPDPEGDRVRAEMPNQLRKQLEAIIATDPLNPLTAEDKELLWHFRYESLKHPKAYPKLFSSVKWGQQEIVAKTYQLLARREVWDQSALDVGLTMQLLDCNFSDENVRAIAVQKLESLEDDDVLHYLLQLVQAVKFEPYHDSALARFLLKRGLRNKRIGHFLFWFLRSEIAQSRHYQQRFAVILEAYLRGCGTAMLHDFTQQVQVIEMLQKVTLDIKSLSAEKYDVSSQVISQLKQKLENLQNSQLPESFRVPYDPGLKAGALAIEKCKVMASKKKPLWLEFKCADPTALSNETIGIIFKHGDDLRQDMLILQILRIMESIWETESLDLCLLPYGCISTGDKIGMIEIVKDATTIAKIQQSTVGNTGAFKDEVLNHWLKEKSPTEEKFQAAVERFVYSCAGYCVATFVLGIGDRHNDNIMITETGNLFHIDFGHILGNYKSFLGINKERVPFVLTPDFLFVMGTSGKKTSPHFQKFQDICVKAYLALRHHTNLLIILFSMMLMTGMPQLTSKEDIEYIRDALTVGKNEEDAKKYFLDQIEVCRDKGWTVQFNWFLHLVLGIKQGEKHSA
Summary of the method: (§1)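 scanKINETIC format on PI3Kα and PI3Kγ. […] Arm C: equilibrated 1 h. Arm B: equilibrated 1 h, diluted 30-fold, then re-equilibrated. Arm D: diluted immediately, then equilibrated. Kd compared with and without the dilution step to judge reversibility.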

[9] = biological target: T3, Phosphatidylinositol 4,5-bisphosphate 3-kinase catalytic subunit alpha isoform (Homo sapiens, UniProt P42336); test: Binding affinity to human PI3Kalpha equilibrate for 6 hrs by scan-kinetic platform assay; summary of the method: as §1
T3 sequence (P42336 whole entry, canonical isoform): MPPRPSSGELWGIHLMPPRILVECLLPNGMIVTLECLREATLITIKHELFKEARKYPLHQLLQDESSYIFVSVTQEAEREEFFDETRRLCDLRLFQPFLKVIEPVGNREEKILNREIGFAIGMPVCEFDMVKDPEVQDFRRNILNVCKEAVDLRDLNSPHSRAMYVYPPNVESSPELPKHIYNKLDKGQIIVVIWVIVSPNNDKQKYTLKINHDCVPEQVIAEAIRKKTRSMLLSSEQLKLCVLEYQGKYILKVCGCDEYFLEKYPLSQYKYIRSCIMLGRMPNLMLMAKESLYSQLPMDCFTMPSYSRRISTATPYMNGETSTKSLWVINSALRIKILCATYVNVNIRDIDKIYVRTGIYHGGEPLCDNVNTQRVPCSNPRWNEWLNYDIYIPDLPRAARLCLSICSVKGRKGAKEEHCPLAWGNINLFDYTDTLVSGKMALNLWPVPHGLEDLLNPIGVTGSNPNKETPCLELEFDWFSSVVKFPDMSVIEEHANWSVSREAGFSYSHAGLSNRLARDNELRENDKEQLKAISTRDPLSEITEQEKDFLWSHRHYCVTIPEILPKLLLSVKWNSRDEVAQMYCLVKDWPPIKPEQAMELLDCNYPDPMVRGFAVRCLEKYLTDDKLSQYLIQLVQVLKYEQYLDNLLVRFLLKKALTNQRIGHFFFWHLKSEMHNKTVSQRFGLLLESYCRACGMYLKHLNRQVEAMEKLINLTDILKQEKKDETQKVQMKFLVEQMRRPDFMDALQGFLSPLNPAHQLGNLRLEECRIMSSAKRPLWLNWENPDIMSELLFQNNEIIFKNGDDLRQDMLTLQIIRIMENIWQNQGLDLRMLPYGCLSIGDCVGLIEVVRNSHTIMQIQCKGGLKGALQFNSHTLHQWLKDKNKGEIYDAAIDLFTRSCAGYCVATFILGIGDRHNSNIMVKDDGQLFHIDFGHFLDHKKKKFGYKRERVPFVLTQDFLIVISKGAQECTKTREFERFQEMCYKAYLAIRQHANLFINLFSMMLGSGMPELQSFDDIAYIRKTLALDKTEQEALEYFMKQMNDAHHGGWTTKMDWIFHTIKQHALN

[10] = biological target: T4, Serine/threonine-protein kinase PLK4 (Homo sapiens) (UniProt O00444); test: Binding affinity to human PLK4 at 1 uM after 1 hr by KINOMEscan assay
T4 sequence (whole entry): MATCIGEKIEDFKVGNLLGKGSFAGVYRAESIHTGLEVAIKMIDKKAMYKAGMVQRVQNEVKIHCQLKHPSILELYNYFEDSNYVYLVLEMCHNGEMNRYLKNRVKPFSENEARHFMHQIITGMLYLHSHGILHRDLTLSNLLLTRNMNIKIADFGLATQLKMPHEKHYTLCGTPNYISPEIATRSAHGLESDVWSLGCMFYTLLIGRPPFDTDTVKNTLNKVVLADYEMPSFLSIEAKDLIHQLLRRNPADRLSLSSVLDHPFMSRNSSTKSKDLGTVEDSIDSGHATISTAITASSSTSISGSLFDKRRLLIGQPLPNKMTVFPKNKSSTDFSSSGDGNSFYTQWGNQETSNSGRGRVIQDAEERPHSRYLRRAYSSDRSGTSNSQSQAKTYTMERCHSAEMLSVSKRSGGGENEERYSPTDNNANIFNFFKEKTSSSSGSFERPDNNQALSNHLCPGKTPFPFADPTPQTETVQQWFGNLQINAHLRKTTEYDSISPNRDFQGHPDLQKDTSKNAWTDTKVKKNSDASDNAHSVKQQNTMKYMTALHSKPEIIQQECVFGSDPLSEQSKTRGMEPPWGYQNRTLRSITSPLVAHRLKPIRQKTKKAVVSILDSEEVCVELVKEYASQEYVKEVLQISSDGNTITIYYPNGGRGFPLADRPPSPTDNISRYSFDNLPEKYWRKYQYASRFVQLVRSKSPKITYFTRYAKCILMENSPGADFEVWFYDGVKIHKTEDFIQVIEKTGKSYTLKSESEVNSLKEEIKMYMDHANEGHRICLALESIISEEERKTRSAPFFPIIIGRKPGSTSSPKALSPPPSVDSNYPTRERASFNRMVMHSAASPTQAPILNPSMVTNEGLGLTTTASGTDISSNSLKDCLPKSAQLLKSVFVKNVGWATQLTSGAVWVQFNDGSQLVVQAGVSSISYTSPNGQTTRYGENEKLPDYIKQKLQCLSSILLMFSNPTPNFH

[11] = biological target: T2, Phosphatidylinositol 4,5-bisphosphate 3-kinase catalytic subunit gamma isoform; test: Binding affinity to human PI3Kgamma after 1 hr by KINOMEscan assay
[12] = biological target: T5, PI3-kinase p110-alpha/p85-alpha (Homo sapiens) (UniProt P27986+P42336); test: Binding affinity to PI3Kalpha/p85alpha (unknown origin) assessed as covalent modification at Lys802 residue at 4 uM measured for 3/300 secs by hydrogen-deuterium exchange mass spectrometry; type: protein-complex assay
Summary of the method: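 PI3Kα (p110α/p85α) preincubated 30 min at 2 μM with 4 μM inhibitor or DMSO (5% final). Diluted to 0.4 μM in 50 μL for deuterium exchange at 3 s on ice and 300 s at 20 °C. Quenched with ice-cold 2 M guanidine-HCl/3% formic acid, then UPLC-TOF-MS. Peptide changes >5% and >0.4 Da with paired t-test p<0.01 taken as significant.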

[13] = biological target: T3, Phosphatidylinositol 4,5-bisphosphate 3-kinase catalytic subunit alpha isoform; test: Binding affinity to human PI3Kalpha equilibrate for 1 hr followed by 30 fold dilution and re-equilibrate for 5 hrs by scan-kinetic platform assay; summary of the method: as §1
[14] = biological target: T5, PI3-kinase p110-alpha/p85-alpha (Homo sapiens); test: Binding affinity to PI3Kalpha/p85alpha (unknown origin) assessed as covalent modification at Lys802 residue at 4 uM after 2 mins by tandem MS/MS method; type: protein-complex assay
Summary of the method: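 Recombinant PI3Kα (p110α/p85α) at 2 μM mixed with 4 μM inhibitor in 10 mM HEPES pH 7.5, 100 mM NaCl, 5% DMSO. Timepoints quenched by unfolding in ice-cold 2 M guanidine-HCl/3% formic acid, snap-frozen in liquid N2, stored at −80 °C. Analysed by LC-MS/MS; mass shift of the modified peptide read out.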

SMILES: CO/C=C/C(=O)c1cc2c3c(c(N)cc(NC(=O)C(C)C)c3n1)N=C2
- Activity [1]: Active
- Kd [2]: 5.7 nM
- GI50 [3]: 6 to 840 nM
- Kd [4]: 4600 nM
- Activity [5]: Active
- Activity [6]: Active
- Activity [7]: Active
- Kd [8]: 2 to 3.3 nM
- Kd [9]: 0.43 to 0.45 nM
- Activity [10]: Active
- Kd [11]: 3.5 nM
- Activity [12]: Active
- Kd [13]: 0.56 to 0.72 nM
- Activity [14]: Active
